Experiment [1] deals with Rattus norvegicus. Briefly: Evaluated for the duration of cytoprotective effect, in Ethanol-Necrosis model, that causes inhibition of ulceration. Absolute ethanol was administered at 8 hr after dosing. Type of experiment: functional. Set-up: concentration or dose not given beside the values. The procedure, abridged:
(§1)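 Male Sprague-Dawley rats (180–210 g), fasted 18–24 h with water available, dosed orally with drug or vehicle 4, 6 or 8 h before absolute ethanol (1 mL per rat po). Rats killed 1 h after ethanol, stomachs kept moist with saline and scored blind by ulcer size (mm²) and number per size class. Percent inhibition is taken against the vehicle group mean score.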

For experiment [2], the species on record is Rattus norvegicus. Briefly: Effective dose that inhibits formation of induced gastric lesions. The experiment is classed as functional. The settings on record: Stomach. The procedure, abridged: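 Male Sprague-Dawley rats (180–210 g), fasted 18–24 h with water allowed, dosed orally 1 h before absolute ethanol (1 mL/rat po) and killed 1 h later. Lesions scored blind by size (mm²) and number, expressed as % inhibition versus vehicle mean. Groups of ≥10 rats; Dunnett's test (p < 0.01).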

For experiment [3], the system named is Rattus norvegicus. Briefly: Inhibitory activity In the indomethacin model at a dose of 120 mg/kg perorally. Type of experiment: functional. The settings on record: route oral. Summed up: (§2)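 In male Sprague-Dawley rats (120–170 g) fasted 18 h with water ad libitum, oral test compound was given 30 min before indomethacin (20 mg/kg po). Rats killed by cervical dislocation 4 h later; stomachs opened along the greater curvature, rinsed, and lesions graded by size and number. Percent inhibition versus control, ≥10 rats per group.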

The subject of experiment [4] is Rattus norvegicus. Briefly: Inhibitory activity against ethanol-induced lesions, which was administered after 1 hr of oral dosing in pylorus-ligated rat model. The experiment is classed as functional.
Experiment [5] concerns Rattus norvegicus. Nature of the experiment: Inhibitory activity in acidified aspirin model at a dose of 50 mg/kg perorally. The experiment is classed as functional. The settings on record: route oral. The procedure, abridged:
(§3)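 Male Sprague-Dawley rats (120–180 g), fasted 18–24 h with water ad libitum. Compound or vehicle given po (10 mL/kg) 30 min before acidified aspirin (aspirin powder in 0.35 M HCl, 5 mL/kg po). Stomachs excised 5 h after aspirin and graded by ulcer size and number. Percent inhibition versus vehicle, ≥10 rats per group.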

In experiment [6] the test system is Rattus norvegicus. Briefly: Inhibition against ethanol-induced lesions which was administered after 1 hr at a oral dosing of 25 mg/kg in pylorus-ligated rat model. The experiment is classed as functional.
Experiment [7] deals with Rattus norvegicus. Briefly: Evaluated for the duration of cytoprotective effect, in Ethanol-Necrosis model, that causes inhibition of ulceration. Absolute ethanol was administered at 4 hr after dosing. The experiment is classed as functional. More on the design: concentration or dose not given beside the values. The procedure, abridged: as §1
Experiment [8] deals with Rattus norvegicus. Nature of the experiment: Inhibition against ethanol-induced lesions which was administered after 1 hr at a oral dosing of 10 mg/kg in pylorus-ligated rat model. The experiment is classed as functional.
In experiment [9] the test system is Rattus norvegicus. Briefly: Inhibitory activity In acidified aspirin model at a dose of 16 mg/kg perorally. The experiment is classed as functional. The settings on record: route oral. Summed up: as §3
In experiment [10] the test system is Rattus norvegicus. Nature of the experiment: Inhibitory activity in the indomethacin model at a dose of 40 mg/kg perorally. The experiment is classed as functional. The settings on record: route oral. The procedure, abridged:
as §2

The subject of experiment [11] is Rattus norvegicus. Briefly: Inhibitory activity In acidified aspirin model at a dose of 40 mg/kg perorally. The experiment is classed as functional. The settings on record: route oral. Summed up:
as §3

The test system of experiment [12] is Rattus norvegicus. Briefly: Inhibitory activity In the indomethacin model at a dose of 111 mg/kg perorally. The experiment is classed as functional. The settings on record: route oral. The procedure, abridged: as §2
For experiment [13], the system named is Rattus norvegicus. Nature of the experiment: Compound was evaluated for the duration of cytoprotective effect, in Ethanol-Necrosis model, that causes inhibition of ulceration. Absolute ethanol was administered at 6 hr after dosing. The experiment is classed as functional. Summed up:
as §1

Experiment [14] deals with Rattus norvegicus. Briefly: Compound was tested for inhibition against ethanol-induced lesions which was administered after 1 hr of oral dosing in rat ethanol-necrosis model.
Experiment [15] has as its system Rattus norvegicus. Briefly: Compound was tested for inhibition against ethanol-induced lesions which was administered after 1 hr of at a oral dosing of 25 mg/kg in pylorus-ligated rat model. The experiment is classed as functional.
The species entered for experiment [16] is Rattus norvegicus. Nature of the experiment: Inhibitory activity In acidified aspirin model. The experiment is classed as functional. The procedure, abridged:
as §3

Experiment [17] is filed under the species Rattus norvegicus. Nature of the experiment: Inhibitory activity In the indomethacin model. The experiment is classed as functional. Summed up: as §2
Experiment [18] has as its system Rattus norvegicus. Nature of the experiment: Compound was evaluated for the duration of cytoprotective effect, in Ethanol-Necrosis model, that causes inhibition of ulceration. Absolute ethanol was administered at 8 hr after dosing. The experiment is classed as functional. Summed up:
as §1

Regarding `CC1(C)OC(/C=C/c2ccc(C#N)cc2)=CC1=O`, the Inhibition with Rattus norvegicus [1] was found to be 66%. Besides, the ED50 in the experiment filed under Rattus norvegicus [2] is 50 mg/kg; in the experiment with Rattus norvegicus [4], 12 mg/kg. The molecule further registered an inhibition in vivo at 120 mg/kg with Rattus norvegicus [3] of 70%. The molecule also came in with an inhibition in vivo at 50 mg/kg in the experiment on Rattus norvegicus [5] of 23%. The molecule `CC1(C)OC(/C=C/c2ccc(C(F)(F)F)cc2)=CC1=O` showed an inhibition in vivo at 25 mg/kg with Rattus norvegicus [6] of 30%.

Regarding `CSc1ccc(/C=C/C2=CC(=O)C(C)(C)O2)cc1`, at 25 mg/kg the inhibition in vivo with Rattus norvegicus [6] was 5%. For `CC1(c2ccccc2)OC(/C=C/c2ccccn2)=CC1=O` (configuration not stated), the Inhibition with Rattus norvegicus [7] was 28%. For the same molecule, the ED50 was 40 mg/kg in the experiment listed under Rattus norvegicus [2] and 5 mg/kg with Rattus norvegicus [4]. `CC1(C)OC(/C=C/c2cc3ccccc3s2)=CC1=O` registered an inhibition in vivo at 10 mg/kg with Rattus norvegicus [8] of 17%. Molecule `CC1(C)OC(/C=C/c2ccoc2)=CC1=O` showed an inhibition in vivo at 10 mg/kg in the experiment with Rattus norvegicus [8] of 32%. On the same count and under the same terms, the same measure for `CC1(c2ccccc2)OC(/C=C/c2cccnc2)=CC1=O` (configuration not stated): 44%.

`CC1(C)OC(/C=C/c2ccsc2)=CC1=O` returned an inhibition in vivo at 16 mg/kg with Rattus norvegicus [9] of 0%. In addition, the Inhibition with Rattus norvegicus [1] was determined as 62%. For the same molecule, the values for the ED50 in the experiment listed under Rattus norvegicus [2] and in the experiment with Rattus norvegicus [4] were 16 mg/kg and 4 mg/kg, respectively. The molecule further gave an inhibition in vivo at 40 mg/kg in the experiment with Rattus norvegicus [10] of 65%.

In the experiment with Rattus norvegicus [6], `CC1(C)OC(c2ccc(Br)cc2)=CC1=O` yielded an inhibition in vivo at 25 mg/kg of 36%. With `CC1(C)OC(/C=C/c2ccccn2)=CC1=O`, the Inhibition is 76% in the experiment with Rattus norvegicus [1] and 67% with Rattus norvegicus [7]. Moreover, the ED50 in the experiment filed under Rattus norvegicus [2] stood at 40 mg/kg; with Rattus norvegicus [4], 10 mg/kg. For the same molecule, in the experiment on Rattus norvegicus [11], the inhibition in vivo at 40 mg/kg is 77%. The same molecule returned an inhibition in vivo at 111 mg/kg in the experiment with Rattus norvegicus [12] of 72%.

For the molecule `CC1(c2ccc(F)cc2)OC(/C=C/c2ccsc2)=CC1=O` (configuration not stated), 10 mg/kg produced 22% inhibition in vivo in the experiment on Rattus norvegicus [8]. For `Cn1cccc1/C=C/C1=CC(=O)C(C)(C)O1`, in the experiment on Rattus norvegicus [8], the inhibition in vivo at 10 mg/kg is 32%. Take `CC1(C)OC(/C=C/C=C/c2ccc(Cl)cc2)=CC1=O`: the inhibition in vivo at 10 mg/kg in the experiment on Rattus norvegicus [8] was determined as 33%. As to `CC1(C)OC(/C=C/c2ccc(Cl)cc2)=CC1=O`, the Inhibition with Rattus norvegicus [7] turned out to be 51%. The same molecule returned an ED50 in the experiment filed under Rattus norvegicus [2] of 40 mg/kg. Turning to `CC1(C)OC(/C=C/c2cnccn2)=CC1=O`, at 10 mg/kg the inhibition in vivo in the experiment on Rattus norvegicus [8] was 56%. Still for that read-out and setting: the same measure for `CC1(c2ccccc2)OC(/C=C/c2ccc(C#N)cc2)=CC1=O` (configuration not stated): 4%. As to `CC1(C)OC(c2ccc(C(F)(F)F)cc2)=CC1=O`, the inhibition in vivo at 25 mg/kg with Rattus norvegicus [6] was determined as 39%. On the same count and under the same terms, in the case of `CC1(C)OC(/C=C/c2ccc(Cl)cc2Cl)=CC1=O` it was 20%.

For `CC1(C)OC(/C=C/c2cccnc2)=CC1=O`, the Inhibition in the experiment on Rattus norvegicus [1] is given as 40%; in the experiment on Rattus norvegicus [7], 43%; in the experiment with Rattus norvegicus [13], 60%. Also, the ED50 in the experiment listed under Rattus norvegicus [2] worked out at 40 mg/kg; in the experiment on Rattus norvegicus [4], 9 mg/kg. In the experiment with Rattus norvegicus [14], `CC1(C)OC(/C=C/c2ccc(F)c(F)c2)=CC1=O` showed an Inhibition of 47%. `CC1(C)OC(/C=C/c2ccc(F)cc2F)=CC1=O` gave an Inhibition with Rattus norvegicus [7] of 42%. The values for the ED50 in the experiment filed under Rattus norvegicus [2] and in the experiment with Rattus norvegicus [4] were 100 mg/kg and 11 mg/kg, respectively. Take `CC1(c2ccc(F)cc2)OC(/C=C/c2ccccn2)=CC1=O` (configuration not stated): the ED50 in the experiment with Rattus norvegicus [4] was determined as 3.5 mg/kg.

Molecule `CC1(C)OC(/C=C/c2ccc3ccccc3c2)=CC1=O` showed an inhibition in vivo at 25 mg/kg with Rattus norvegicus [6] of 43%. For `CC1(c2ccccc2)OC(/C=C/c2ccncc2)=CC1=O` (configuration not stated), in the experiment with Rattus norvegicus [7], the Inhibition amounted to 31%. In addition, the ED50 worked out at 24 mg/kg in the experiment listed under Rattus norvegicus [2] and 6 mg/kg with Rattus norvegicus [4]. Molecule `CC1(C)OC(/C=C/c2cccc(C#N)c2)=CC1=O` yielded an inhibition in vivo at 10 mg/kg in the experiment with Rattus norvegicus [8] of 68%. `CC1(C)OC(/C=C/c2cccs2)=CC1=O`: at 25 mg/kg the inhibition in vivo in the experiment with Rattus norvegicus [15] was 1%. In the experiment on Rattus norvegicus [6], `CC1(C)OC(/C=C/c2ccc(S(C)(=O)=O)cc2)=CC1=O` showed an inhibition in vivo at 25 mg/kg of 56%. For `CC1(C)OC(/C=C/c2ccc(F)cc2)=CC1=O`, the Inhibition with Rattus norvegicus [1] was 25%; in the experiment on Rattus norvegicus [7], 61%; in the experiment with Rattus norvegicus [13], 50%. The ED50 was 50 mg/kg in the experiment listed under Rattus norvegicus [2] and 11 mg/kg in the experiment with Rattus norvegicus [4]. The molecule `CC1(C)OC(c2ccc(Cl)cc2)=CC1=O` showed an inhibition in vivo at 25 mg/kg with Rattus norvegicus [6] of 29%. In the case of `CC1(C)OC(/C=C/c2cc(Cl)cc(Cl)c2)=CC1=O`, the inhibition in vivo at 25 mg/kg in the experiment with Rattus norvegicus [6] was 63%. In the experiment on Rattus norvegicus [8], `CC1(c2ccc(F)cc2)OC(/C=C/c2ccc(C#N)cc2)=CC1=O` (configuration not stated) showed an inhibition in vivo at 10 mg/kg of 1%. `CC1(c2ccccc2)OC(/C=C/c2ccsc2)=CC1=O` (configuration not stated): the inhibition in vivo at 10 mg/kg in the experiment with Rattus norvegicus [8] is 0%.

As to `CC1(C)OC(/C=C/c2ccccc2)=CC1=O`, the ED50 with Rattus norvegicus [4] was found to be 17 mg/kg. Still for that read-out and setting: the same measure for `CC1(C)OC(/C=C/c2ccnc3ccccc23)=CC1=O`: 2.5 mg/kg. In turn, `CC1(C)OC(/C=C/c2ccc(Cl)c(Cl)c2)=CC1=O` had an inhibition in vivo at 25 mg/kg in the experiment on Rattus norvegicus [6] of 45%.

`C/C(=C\c1ccccc1)C1=CC(=O)C(C)(C)O1`: at 10 mg/kg the inhibition in vivo with Rattus norvegicus [8] was 0%.

For `CC1(C)OC(c2ccccc2)=CC1=O`, the 50% effect level in the experiment with Rattus norvegicus [4] (ED50) was put at a dose of 19 mg/kg.

Take `CC1(C)OC(/C=C/c2ccncc2)=CC1=O`: the ED50 in the experiment filed under Rattus norvegicus [2] came to 20 mg/kg; in the experiment on Rattus norvegicus [4], 4 mg/kg. The same molecule gave an Inhibition with Rattus norvegicus [13] of 46%.

In the experiment with Rattus norvegicus [14], `COc1ccc(C2=CC(=O)C(C)(C)O2)cc1` had an Inhibition of 30%. The molecule `CC1(C)OC(/C=C/c2ccc(Br)cc2)=CC1=O` displayed an ED50 with Rattus norvegicus [4] of 18 mg/kg. For the molecule `CC(=O)c1ccc2c(c1)C(=O)C1(CC1)O2` [SPIZOFURONE], the Inhibition is reported as 78% in the experiment listed under Rattus norvegicus [16]; 72% with Rattus norvegicus [7]; 95% in the experiment listed under Rattus norvegicus [17]; 0% with Rattus norvegicus [18]; 44% in the experiment with Rattus norvegicus [13]. For the same molecule, the ED50 amounted to 100 mg/kg in the experiment listed under Rattus norvegicus [2] and 10 mg/kg in the experiment on Rattus norvegicus [4].

These data come from ChEMBL document CHEMBL1125416, “Synthesis and antiulcer activity of novel 5-(2-ethenyl substituted)-3(2H)-furanones” (1992).
